Bioassay records: PubChem, several laboratories
Compounds with a hit are over-represented: about 1.6% of the library has one in this group of screens.
DDE Tn6 FP inh: disrupts Tn6 cyclic peptide binding to fibrin D-Dimer-E complex; P02675; Fibrin DD(E) TRITC-Tn6 fluorescence polarization displacement; inhibition, % at 8.3 µM; 370,000 compounds, 0.21% hits; AID 720509;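 active means inhibition above a per-campaign cutoff: mean of compounds within control limits plus 3 SD, cut at about 15% in these data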
Tn7 DDE FP: disrupts Tn7 cyclic peptide binding to fibrin D-Dimer-E complex; P02675; FP displacement of FITC-Tn7 peptide from fibrin DD(E); 0% = median of compound wells per plate; inhibition, % at 8.3 µM; 370,000 compounds, 0.13% hits;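 active means inhibition above the mean of compounds falling within the control limits plus 3 SD of them, cut at about 14% in these data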
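Test system – human fibrin DD(E) · Times – 10 min preincubation, 3 h with tracer, room temperature · Detection – fluorescence polarization of the labelled Tn7 tracer · Measure – percent inhibition normalized to high-control wells · Benchmarks – high control wells with 10 µM unlabelled Aha-Tn7 peptide (full inhibition) · Repeats – singlicate testing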
ADAM17 inh: inhibitors of human ADAM17. P78536. recombinant ADAM17, EDANS/DABCYL FRET peptide cleavage. inhibition, % at 6.95 µM. 370,000 compounds, 0.83% hits;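 active means inhibition above the mean of compounds lying between control limits plus 3 SD, set per campaign, cut at about 8.5% in these data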
Target sequence (P78536 215-824 limits assumed): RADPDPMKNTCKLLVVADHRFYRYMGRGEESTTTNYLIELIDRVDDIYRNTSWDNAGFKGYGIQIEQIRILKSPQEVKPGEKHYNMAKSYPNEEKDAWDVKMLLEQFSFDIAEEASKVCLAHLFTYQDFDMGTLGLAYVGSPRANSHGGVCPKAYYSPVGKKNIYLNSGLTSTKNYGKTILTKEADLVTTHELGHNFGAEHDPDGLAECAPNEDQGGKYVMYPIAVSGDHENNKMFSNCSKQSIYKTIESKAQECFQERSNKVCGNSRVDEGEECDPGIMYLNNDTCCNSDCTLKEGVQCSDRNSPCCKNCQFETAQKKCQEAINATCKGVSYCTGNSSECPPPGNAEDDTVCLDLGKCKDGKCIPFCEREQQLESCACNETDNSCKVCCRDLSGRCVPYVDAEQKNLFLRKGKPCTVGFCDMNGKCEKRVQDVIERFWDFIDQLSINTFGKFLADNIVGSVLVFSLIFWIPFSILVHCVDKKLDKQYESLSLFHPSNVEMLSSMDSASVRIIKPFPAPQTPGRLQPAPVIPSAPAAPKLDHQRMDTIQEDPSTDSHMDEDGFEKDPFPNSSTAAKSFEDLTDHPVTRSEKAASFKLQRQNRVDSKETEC
ADAM10 inh: inhibits human ADAM10; O14672; recombinant ADAM10, EDANS/DABCYL FRET peptide cleavage, 3 h; inhibition, % at 7 µM; 370,000 compounds, 0.62% hits; AID 720582;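 active means inhibition above a per-campaign cutoff equal to the mean of compounds falling between control-based bounds plus 3 SD, cut at about 20% in these data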
MT1-MMP act inh: blocks activation of human MT1-MMP; GFP/RFP ratio change, % at 20 µM; HT1080 RFP-PRO-GFP cells, GFP/RFP ratio fluorescence, overnight; percent of plate control window, DMSO zero; 360,000 compounds, 0.061% hits; P50281;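 active means GFP/RFP ratio change of at least 30% with cell ATP level not reduced by more than half and red fluorescence within 50% of control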
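Assay system: RFP-PRO-GFP reporter HT1080 cells; read-out basis: GFP/RFP fluorescence ratio; benchmarks: DMSO wells and RFP-L50D-GFP cells; doses: 20 µM single dose, 1% DMSO; schedule: overnight cell settling, then overnight compound exposure, 37 °C, 5% CO2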
ADAM10 confirm: human ADAM10 inhibition, confirmation; ADAM10 QFRET peptide cleavage, EDANS fluorescence; inhibition, % at 6.95 µM; 2,100 compounds, 1% hits; AID 743208; shares compounds with ADAM10 inh;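 active means inhibition above about 20% chosen separately for each screening run, limit read from the data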
ADAM17 counter: counter-screen for ADAM10 exosite inhibitors: inhibitors of human ADAM17; shares compounds with ADAM10 inh; ADAM17 QFRET peptide cleavage, EDANS fluorescence; inhibition, % at 6.95 µM; 2,100 compounds, 0.5% hits;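 active means mean triplicate inhibition above the solvent-only control wells' mean plus 3 SD, cut at about 12% in these data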
Large screens that a line does not name were inactive (follow-up assays come after a bar, where shown); ! = repeats disagree.

Cc1ccc(S(=O)(=O)N(CCC(=O)Nc2ccc(OC(F)(F)F)cc2)c2ccccc2)cc1	ADAM10 inh 21 | ADAM10 confirm inactive | ADAM17 counter inactive
O=C(N/N=C\c1ccc(Cl)cc1Cl)c1sccc1-n1cccc1	ADAM10 inh 19.9 | ADAM10 confirm inactive | ADAM17 counter inactive
CC(=O)Nc1ccc(C(O)(C(F)(F)F)C(F)(F)F)cc1	none
COc1ccc(CC(=O)NCC2CCN(C(=O)C(=O)c3cc4ccccc4o3)CC2)cc1	none (no result: MT1-MMP act inh)
CC1Cc2ccccc2N1C(=O)c1ccc(N2CCCC2)c([N+](=O)[O-])c1 (configuration not stated)	ADAM10 inh 24.1 | ADAM10 confirm inactive | ADAM17 counter inactive
O=[N+]([O-])c1cc([N+](=O)[O-])c2c(=Nc3ccccc3)n(-c3ccccc3)n(O)c2c1	ADAM10 inh 25 | ADAM10 confirm inactive | ADAM17 counter inactive
COc1cccc([C@H]2NC(=O)C/C=C/[C@@H](C)[C@@H](c3cccc(OC)c3)NC(=O)C/C=C/[C@H]2C)c1	none (no result: MT1-MMP act inh)
C[C@]12C(=O)N(c3ccc(Br)cc3)C(=O)N1[C@@H]1c3ccccc3OC[C@@H]1[C@H]2c1ccccc1	ADAM10 inh 22.7 | ADAM10 confirm inactive | ADAM17 counter inactive
CN1C(=O)c2cc(NC(=O)Nc3ccccc3)ccc2OC[C@H]2O[C@@H](CC(=O)Nc3cc(F)ccc3F)CC[C@@H]21	none (no result: MT1-MMP act inh)
CCO[C@H]1OC(C(=O)Nc2ccccc2)=C[C@@H](c2ccc(Br)cc2)[C@@H]1CCCO	ADAM10 inh 23.8 | ADAM10 confirm inactive | ADAM17 counter inactive
C[C@H](CO)N1C[C@H](C)[C@@H](CN(C)Cc2ccncc2)Oc2c(NC(=O)c3ccncc3)cccc2C1=O	none
CCn1cc([N+](=O)[O-])c(C(=O)N2N=C(c3ccc(OC)cc3OC)CC2c2ccccc2O)n1 (configuration not stated)	none
O=C(NNC(=O)c1sc2ccccc2c1Cl)Nc1ccc(Cl)cc1	ADAM10 inh 19.8 | ADAM10 confirm inactive | ADAM17 counter inactive
N#Cc1ccc(OCC(O)CN2CCN(c3ncc(C(F)(F)F)cc3Cl)CC2)cc1 (configuration not stated)	none
NS(=O)(=O)c1cccc(NC(=O)CSc2ncnc3ccccc23)c1	none
Cc1ccc(SC[C@H](CC(C)C)N2CCN(CCc3ccccc3)CCC2=O)cc1	none
Cc1cccc(NC(=O)c2ccc(C3SCC(=O)N3CCc3ccccc3)cc2)c1C (configuration not stated)	ADAM10 inh 21 | ADAM10 confirm inactive | ADAM17 counter inactive
O=C(COC(=O)c1ccco1)NCc1ccc2c(c1)OCO2	none
c1ccc(CCc2ccncc2)cc1	none
CCOc1cc(C)c(-c2onc(C(F)(F)F)c2-c2csc(C)n2)c(O)c1	ADAM10 inh 21.5 | ADAM10 confirm inactive | ADAM17 counter inactive
O=C(CSCc1ccccc1Cl)NN=C1CCCCCC1	ADAM10 inh 20.1 | ADAM10 confirm inactive | ADAM17 counter inactive
COc1ccc(C)cc1N(C(=O)c1cccc(F)c1)c1nc2ccccc2s1	none
CC1CCC2(CCC(=O)N2CCCOC(=O)Nc2cccc(C(F)(F)F)c2)CC1 (configuration not stated)	none (no result: MT1-MMP act inh)
Cc1ccc(S(=O)(=O)N2CCOCC2)cc1NC(=O)c1cc2c(s1)CCC2	none
COC(=O)C1=CC(=O)N2CCN=C2S1	none (no result: MT1-MMP act inh)
C/C(CC(=O)Nc1cc(Cl)ccc1Cl)=N\NC(=O)COc1cccc(C)c1	ADAM10 inh 20.0 | ADAM10 confirm inactive | ADAM17 counter inactive
Cn1cccc1Cc1nnc(SCC(=O)Nc2ccccc2)n1-c1ccc(F)cc1	ADAM10 inh 78.6 | ADAM10 confirm inactive | ADAM17 counter inactive
CC(=O)N1CCCN(C(=O)CN2C(=O)CC(C)(C)S(=O)(=O)c3ccccc32)CC1	none (no result: MT1-MMP act inh)
O=C(Nc1ccncc1)c1sc2ccccc2c1Cl	none
COc1ccc2c(c1)OC[C@H]1[C@H]2N2C(=O)CN(Cc3ccc(C)cc3)C(=O)[C@@]2(C)[C@H]1c1ccccc1	ADAM10 inh 20.1 | ADAM10 confirm inactive | ADAM17 counter inactive
O=C(NCc1ccco1)C1CCCN(S(=O)(=O)c2ccc([N+](=O)[O-])cc2)C1 (configuration not stated)	none (no result: MT1-MMP act inh)
CC(=O)Nc1ccc(S(=O)(=O)Oc2ccccc2N2CCCCC2)cc1	ADAM10 inh 23 | ADAM10 confirm inactive | ADAM17 counter inactive
COc1cccc(/C(=N/O)C2CC2c2ccc(Cl)cc2)c1 (configuration not stated)	ADAM10 inh 22 | ADAM10 confirm inactive | ADAM17 counter inactive
Cc1cc(S(=O)(=O)N2CCc3ccccc3C2)ccc1F	ADAM10 inh 22 | ADAM10 confirm inactive | ADAM17 counter inactive
CSc1ccc(CSCC(=O)N2CCN(S(=O)(=O)c3ccc(C)cc3C)CC2)cc1	ADAM10 inh 24 | ADAM10 confirm inactive | ADAM17 counter inactive
CCN(CC)C(=O)CC[C@H]1CC[C@]2(CCCN(S(=O)(=O)C3CCCCC3)C2)O1	none (no result: MT1-MMP act inh)
O=C(COc1ccc(S(=O)(=O)Nc2ccccc2)cc1)NCc1ccccn1	ADAM10 inh 74 | ADAM10 confirm inactive | ADAM17 counter inactive
Cc1ccc(S(=O)(=O)NCCCc2ccc3c(c2)[C@]2(CCC[C@@H](OCc4ccccc4)[C@@H]2NC(=O)CCc2ccccc2)C(=O)N3Cc2ccccc2)cc1	none (no result: MT1-MMP act inh)
Nn1c(SCC(=O)Nc2ccccc2-c2ccccc2)nnc1-c1cc(-c2ccc(F)cc2)n[nH]1	none (no result: MT1-MMP act inh)
OC(COc1ccc2c(c1)CCC2)CN1CCN(c2ccccc2F)CC1 (configuration not stated)	ADAM10 inh 20 | ADAM10 confirm inactive | ADAM17 counter inactive
Cc1occc1C(=O)NNC(=O)C(c1ccccc1)c1ccccc1	ADAM10 inh 28 | ADAM10 confirm inactive | ADAM17 counter inactive
CC(C)(C)NC(=O)C(c1cccnc1)N(C(=O)c1cccs1)c1ccc(C(C)(C)C)cc1 (configuration not stated)	none (no result: MT1-MMP act inh)
CCOc1ccccc1Oc1cn[nH]c1-c1ccc(OCC(=O)NN)cc1O	none
C=CCC[C@@H](Cc1ccc(F)cc1)C(=O)OC[C@H]1CCCN1C(=O)[C@@H](CC=C)CC(=O)N[C@H](CO)Cc1ccccc1	ADAM10 inh 21 | ADAM10 confirm inactive | ADAM17 counter inactive
COC(=O)[C@H](Cc1ccccc1)N[C@H](c1ccc(OC)cc1)[C@@H](O)Cc1ccccc1	none (no result: MT1-MMP act inh)
Nc1cccc(CCc2ccncc2)c1	ADAM10 inh 21 | ADAM10 confirm inactive | ADAM17 counter inactive
CCOC(=O)[C@@]12CCCC3=C1N(CCC3)C(=O)[C@H]2CC(=O)NCCCCc1ccccc1	none (no result: MT1-MMP act inh)
C[C@H]1[C@H](c2ccccc2)Oc2cccc(NCCc3ccccc3)c2S(=O)(=O)N1Cc1cccc(F)c1	none (no result: MT1-MMP act inh)
